# ABHD5 PLIN5 PPI = inhibitors of human ABHD5-perilipin-5 interaction; Split G. princeps luciferase complementation, luminescence, 4 h; Q00G26+Q8WTS1; AID 602281; 360,000 tested, 0.78% active; inhibition, % at 4 µM;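 active = inhibition above the mean inhibition across every tested compound plus 3 SD, cut at about 22% in these data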;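 also: 0% = DMSO only wells and the 100% control is not disclosed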
# Mdm2-MdmX inh = inhibitors of human Mdm2/MdmX interaction; inhibition, % at 8 µM; 330,000 tested, 3% active; SaOS-2 split-luciferase Mdm2/MdmX complementation, luminescence;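 active = inhibition of at least 50% at 8 µM in the primary screen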
# Target sequence (O15151 whole entry, looked up): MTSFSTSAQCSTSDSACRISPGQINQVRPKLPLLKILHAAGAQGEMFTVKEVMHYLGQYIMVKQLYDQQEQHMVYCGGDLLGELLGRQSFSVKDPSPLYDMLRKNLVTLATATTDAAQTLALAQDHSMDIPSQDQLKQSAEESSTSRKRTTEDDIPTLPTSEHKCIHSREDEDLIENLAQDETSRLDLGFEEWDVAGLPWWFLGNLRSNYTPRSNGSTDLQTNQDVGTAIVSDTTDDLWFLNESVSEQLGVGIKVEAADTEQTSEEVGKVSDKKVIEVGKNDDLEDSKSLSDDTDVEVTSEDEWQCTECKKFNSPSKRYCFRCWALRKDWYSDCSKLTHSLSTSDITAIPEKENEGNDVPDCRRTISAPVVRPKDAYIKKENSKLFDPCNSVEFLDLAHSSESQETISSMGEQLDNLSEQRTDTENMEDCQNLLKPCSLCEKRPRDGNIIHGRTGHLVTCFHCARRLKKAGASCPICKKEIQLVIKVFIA
# Target sequence (Q00987 whole entry, looked up): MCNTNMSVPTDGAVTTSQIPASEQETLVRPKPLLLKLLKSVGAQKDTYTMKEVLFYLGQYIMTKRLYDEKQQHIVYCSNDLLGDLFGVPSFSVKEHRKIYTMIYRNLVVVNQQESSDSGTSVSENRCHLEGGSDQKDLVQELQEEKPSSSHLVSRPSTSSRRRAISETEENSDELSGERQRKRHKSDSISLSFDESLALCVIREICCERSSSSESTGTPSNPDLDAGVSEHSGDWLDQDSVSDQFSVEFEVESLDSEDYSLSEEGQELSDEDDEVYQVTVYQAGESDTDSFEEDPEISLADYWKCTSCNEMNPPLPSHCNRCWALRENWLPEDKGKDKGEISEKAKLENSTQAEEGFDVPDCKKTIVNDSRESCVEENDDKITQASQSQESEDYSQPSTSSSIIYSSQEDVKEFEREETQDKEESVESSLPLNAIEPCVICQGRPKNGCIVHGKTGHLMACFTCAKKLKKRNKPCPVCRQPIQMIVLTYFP
# UPR XBP1 act = adaptive UPR (XBP1) activation; CHO-XBP1 luciferase reporter, IRE1-XBP1 UPR activation, luminescence; percent of tunicamycin response, DMSO as zero; activation, % at 20 µM; 330,000 tested, 0.33% active;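 active = versus positive control, 20 µM dose yields 30% or more activation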;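 also: 100% = tunicamycin at 10 µg/mL and 0% = DMSO only wells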
#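 Test system: CHO-XBP1 luciferase reporter cells | Buffer or medium: Serum-containing F12 medium, 10% FBS | Schedule: 6 h compound exposure at 37 °C, 5% CO2 | Detection: Steady-Glo luciferase glow luminescence, 10 min after reagent addition | Read-out basis: Activation, % of tunicamycin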
# Granule exo inh = blocks lytic granule exocytosis; TALL-104 LAMP-1 surface exposure, flow cytometry; cells stimulated with thapsigargin and PMA; inhibition, % at 10 µM; 360,000 tested, 0.66% active; AID 651702;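 active = inhibition above about 55%, limit read from the data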
# UPR CHOP act = activators of apoptotic arm of unfolded protein response (CHOP); AID 449763; CHO-CHOP luciferase reporter, UPR activation, luminescence; percent of tunicamycin response over DMSO baseline; activation, % at 10 µM; 330,000 tested, 0.34% active;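 active = at 10 µM dose, activation of 40% or more, normalized to positive control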;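 also: 100% = tunicamycin at 10 µg/mL and 0% = DMSO alone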
#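 measured by = luciferase luminescence | assay system = CHO-CHOP cells, stable luciferase reporter of PERK-eIF2a-CHOP signalling | amount = 500 reporter cells seeded per well | timing = 6 h compound exposure at 37 °C after overnight seeding | controls = positive tunicamycin 10 µg/mL, negative DMSO alone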
# Exocytosis CP01 = lytic granule exocytosis inhibition | shares compounds with Granule exo inh | TALL-104 cells, LAMP-1 externalization, flow cytometry; stimulated with PMA plus thapsigargin | inhibition, % at 10 µM | 1,500 tested, 11% active; in the data active = inhibition above about 60%;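 also: 0% = stimulated vehicle wells and 100% = unstimulated wells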
# * marks the source's active call; other numbers are inactive results; · = no result given. Most compounds without a hit are left out; they make up all but 4% or so of the library.
SMILES,ABHD5 PLIN5 PPI,Mdm2-MdmX inh,UPR XBP1 act,Granule exo inh,UPR CHOP act,Exocytosis CP01
CN1C(=O)C(=Cc2ccc(N3CCCCCC3)cc2)C(=O)N(C)C1=O,8,-12,3,-15,1,·
COc1ccc(Br)cc1CNCCc1ccc2c(c1)OCO2,-9,8,5,59*,-1,-4
CCOc1ccc(N)cc1,-1,·,·,101*,·,-12
CCOC(=O)[C@]12Cc3cc(OC)ccc3[C@H]1N(C1CCCCC1)C(=O)c1cc(OC)ccc12,19,·,·,64*,·,0
C=CCN1CCc2cccc3c2[C@H]1Cc1ccc(O)c(O)c1-3,2,27,-2,84*,2,27
C=CCn1c(O)c(/C=N/NC(=O)CCCC)c(=O)[nH]c1=S,-5,-14,-3,-2,0,·
COc1ccc(Cn2c(N)c(C(=O)NCc3ccco3)c3nc4ccccc4nc32)cc1,22*,32,-6,59*,2,18
COc1ccc(CCNCc2ccccn2)cc1OC,7,-11,-1,2,-1,·
CC(C)COC(=O)c1ccccc1C(=O)OCC(C)C,2,19,-4,-6,-1,·
CC[n+]1c(-c2ccccc2)c2cc(N)ccc2c2ccc(N)cc21,-23,·,·,-22,·,·
O=c1[nH]c(=O)n(-c2cccc(F)c2)c(O)c1/C=C1\C=Nc2ccccc21,16,18,-4,17,4,·
N#CCCn1cc(C(=O)Nc2ccc([N+](=O)[O-])cc2)c(-c2ccc3c(c2)OCCO3)n1,-1,17,-1,-12,0,·
COC(=O)C1=C(c2cccc(OCc3ccccc3)c2)C[C@@H]2CC[C@H]1N2C(=O)NCCCOC(C)C,3,21,-2,98*,-2,-4
COc1ccc(-n2c(/C=C/c3ccc(O)c(OC)c3)nc3ccccc3c2=O)cc1,-1,44,2,58*,4,-4
CCC(C)N1C(=O)NC(=O)C2(Cc3c(ccc4ccccc34)N(C)C2)C1=O (stereo not given),-7,-6,-1,60*,1,-11
Cc1cc(C=C2C(=O)N(C)C(=S)N(C)C2=O)c(C)n1-c1ccncc1,-2,9,-6,0,4,·
Cc1cccc(C)c1-n1nnnc1C(CCc1ccccc1)N1CCC(n2c(=O)[nH]c3ccccc32)CC1 (stereo not given),1,·,·,91*,·,95*
CCOC(=O)c1c(C)n(Cc2ccccc2)c2ccc(OCC(O)Cn3nc(C)nc3C)cc12 (stereo not given),-2,-2,-4,11,-2,·

# Screening data from PubChem BioAssay.
